One may read the IC50 as the midpoint of a concentration-inhibition curve. For orientation: GI50 means the concentration at which growth is held to half of that of the control. The low end stands for more potent growth inhibition, the high end for less potent growth inhibition.

Molecules are shown by their SMILES. Active and inactive are the calls of the source. The calls are words filed in the database; no cut-off is given here.

These results are taken from ChEMBL document CHEMBL1153829, “Exploiting chemical libraries, structure, and genomics in the search for kinase inhibitors” (Science, 1998).

Assay [1] addresses Protein kinase C zeta type (Homo sapiens, UniProt Q05513). Briefly: Inhibition of human PKCzeta.
The subject of another assay is NCI-H522. Put plainly: Growth inhibition human NCI-H522 cells. In kind it is functional.
The target of assay [2] is Protein kinase C alpha type (Homo sapiens, UniProt P17252). Put plainly: Inhibition of human PKCalpha.
The target in assay [3] is Cyclin-dependent kinase 5/CDK5 activator 1 (Homo sapiens, UniProt Q00535). Put plainly: Inhibition of human cdk5/p35. In kind it is protein-complex assay.
Assay [4] deals with c-Jun N-terminal kinase, JNK (Homo sapiens, UniProt P45983+P53779+P45984). Put plainly: Inhibition of human JNK.
Another assay addresses Casein kinase 2 (Homo sapiens, UniProt P67870+P68400+P19784+Q8NEV1). Briefly: Inhibition of human casein kinase 2. Format: protein assay.
Assay [5] in a line: Growth inhibition human NCI60 cells. In kind it is functional.
Assay [6] has as its target Glycogen synthase kinase-3 beta (Homo sapiens, UniProt P49841). Briefly: Inhibition of human GSK3-beta.
The next assay relates to KM12. Briefly: Growth inhibition human KM12 cells. In kind it is functional.
Assay [7] addresses Protein kinase C gamma type (Homo sapiens, UniProt P05129). Briefly: Inhibition of human PKCgamma.
The target in assay [8] is Cyclin-dependent kinase 4/cyclin D1 (Homo sapiens, UniProt P11802). Put plainly: Inhibition of human cdk4/cyclin D1. Format: protein-complex assay.
Chain of Cyclin-dependent kinase 4/cyclin D1 (P11802 whole entry): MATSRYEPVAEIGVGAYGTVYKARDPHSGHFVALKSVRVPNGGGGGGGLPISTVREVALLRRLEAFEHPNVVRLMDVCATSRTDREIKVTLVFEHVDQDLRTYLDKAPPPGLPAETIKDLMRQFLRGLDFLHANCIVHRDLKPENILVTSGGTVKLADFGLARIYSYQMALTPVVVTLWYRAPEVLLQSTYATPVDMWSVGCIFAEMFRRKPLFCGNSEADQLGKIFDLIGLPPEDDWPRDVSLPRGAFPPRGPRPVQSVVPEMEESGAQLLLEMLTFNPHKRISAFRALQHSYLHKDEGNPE
Chain of Cyclin-dependent kinase 4/cyclin D1 (P24385 whole entry, further chain): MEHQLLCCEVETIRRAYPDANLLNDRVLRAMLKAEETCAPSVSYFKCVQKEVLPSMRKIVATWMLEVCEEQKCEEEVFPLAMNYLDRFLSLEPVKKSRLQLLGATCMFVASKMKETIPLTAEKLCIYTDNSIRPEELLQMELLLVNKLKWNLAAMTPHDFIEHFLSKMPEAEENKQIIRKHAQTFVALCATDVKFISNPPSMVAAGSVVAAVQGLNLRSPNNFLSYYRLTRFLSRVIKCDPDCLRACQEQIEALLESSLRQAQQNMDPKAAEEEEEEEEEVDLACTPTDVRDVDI
In assay [9] the target is T1, Protein kinase C beta type (Homo sapiens, UniProt P05771). Put plainly: Inhibition of human PKCbeta1.
T1 sequence (P05771 whole entry): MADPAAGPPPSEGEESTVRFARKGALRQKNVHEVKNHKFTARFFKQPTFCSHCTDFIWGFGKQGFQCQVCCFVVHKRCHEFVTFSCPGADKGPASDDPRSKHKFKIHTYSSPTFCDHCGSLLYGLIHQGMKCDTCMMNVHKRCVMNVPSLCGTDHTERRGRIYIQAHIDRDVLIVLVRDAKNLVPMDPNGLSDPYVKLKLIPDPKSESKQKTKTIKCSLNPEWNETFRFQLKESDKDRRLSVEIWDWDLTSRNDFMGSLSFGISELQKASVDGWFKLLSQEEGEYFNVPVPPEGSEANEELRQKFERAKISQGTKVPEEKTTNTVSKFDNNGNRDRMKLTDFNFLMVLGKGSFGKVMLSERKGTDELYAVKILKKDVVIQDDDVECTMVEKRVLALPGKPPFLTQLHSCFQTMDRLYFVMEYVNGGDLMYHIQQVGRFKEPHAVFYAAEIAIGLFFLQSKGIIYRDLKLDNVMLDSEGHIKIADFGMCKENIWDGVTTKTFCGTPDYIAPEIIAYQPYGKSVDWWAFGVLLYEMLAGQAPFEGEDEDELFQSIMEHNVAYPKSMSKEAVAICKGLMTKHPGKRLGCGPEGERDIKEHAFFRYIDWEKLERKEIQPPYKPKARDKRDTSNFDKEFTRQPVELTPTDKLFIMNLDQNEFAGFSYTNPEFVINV
Assay [10] has as its target T2, Cdc2 (Patiria pectinifera, UniProt Q17066). Briefly: Inhibition of starfish cdc2/cyclin B assessed as [32P] incorporation in histone H1 from 150 µM [gamma32P]ATP.
In assay [11] the target is Protein kinase C eta type (Homo sapiens, UniProt P24723). Put plainly: Inhibition of human PKCeta.
Chain of Protein kinase C eta type (P24723 whole entry): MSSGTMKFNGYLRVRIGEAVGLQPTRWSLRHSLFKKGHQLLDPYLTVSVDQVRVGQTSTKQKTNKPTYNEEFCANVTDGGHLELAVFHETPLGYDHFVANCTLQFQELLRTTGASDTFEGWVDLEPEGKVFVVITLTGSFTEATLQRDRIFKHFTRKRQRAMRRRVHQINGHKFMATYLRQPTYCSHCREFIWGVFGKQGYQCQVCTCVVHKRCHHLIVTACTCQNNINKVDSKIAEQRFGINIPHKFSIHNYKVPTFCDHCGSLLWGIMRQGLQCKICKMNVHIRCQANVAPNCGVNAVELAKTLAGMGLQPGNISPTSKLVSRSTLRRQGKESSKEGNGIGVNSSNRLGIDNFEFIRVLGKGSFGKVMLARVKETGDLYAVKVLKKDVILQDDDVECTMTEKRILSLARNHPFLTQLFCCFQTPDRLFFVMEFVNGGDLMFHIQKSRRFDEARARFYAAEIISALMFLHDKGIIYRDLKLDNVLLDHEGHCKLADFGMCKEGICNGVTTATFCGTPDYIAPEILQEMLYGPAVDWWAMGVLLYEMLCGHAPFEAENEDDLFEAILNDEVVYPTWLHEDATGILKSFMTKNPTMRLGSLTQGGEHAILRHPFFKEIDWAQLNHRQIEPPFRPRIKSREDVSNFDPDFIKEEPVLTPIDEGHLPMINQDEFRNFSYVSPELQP
For assay [12], the target named is T1, Protein kinase C beta type. Briefly: Inhibition of human PKCbeta2.
A short description of assay [13]: Inhibition of human Raf kinase.
Assay [14] is described as follows: Inhibition of human v-abl.
Assay [15] has as its target T3, Cyclin-dependent kinase 2 (Homo sapiens, UniProt P24941). Put plainly: Inhibition of human cdk2/cyclin A.
The target of assay [16] is Protein kinase C delta type (Homo sapiens, UniProt Q05655). Put plainly: Inhibition of human PKCdelta.
Chain of Protein kinase C delta type (Q05655 whole entry): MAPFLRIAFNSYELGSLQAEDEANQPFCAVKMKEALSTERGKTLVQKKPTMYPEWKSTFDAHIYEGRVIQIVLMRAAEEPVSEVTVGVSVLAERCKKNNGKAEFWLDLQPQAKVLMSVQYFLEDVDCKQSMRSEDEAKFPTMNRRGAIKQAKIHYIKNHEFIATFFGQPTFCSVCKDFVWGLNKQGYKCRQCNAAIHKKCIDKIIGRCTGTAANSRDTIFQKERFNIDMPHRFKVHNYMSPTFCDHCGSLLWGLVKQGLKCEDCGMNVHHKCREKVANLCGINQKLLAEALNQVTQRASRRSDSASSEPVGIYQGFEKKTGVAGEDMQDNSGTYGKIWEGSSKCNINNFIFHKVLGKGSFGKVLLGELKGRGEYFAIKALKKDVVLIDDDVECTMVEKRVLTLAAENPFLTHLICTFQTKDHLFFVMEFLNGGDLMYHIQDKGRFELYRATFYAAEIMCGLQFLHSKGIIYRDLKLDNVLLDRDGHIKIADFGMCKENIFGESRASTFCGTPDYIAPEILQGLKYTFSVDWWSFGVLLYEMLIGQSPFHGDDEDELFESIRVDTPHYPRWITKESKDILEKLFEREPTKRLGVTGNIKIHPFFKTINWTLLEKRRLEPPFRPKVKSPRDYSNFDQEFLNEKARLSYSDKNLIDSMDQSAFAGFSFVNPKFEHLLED
The target in assay [17] is T4, Cyclin-dependent kinase 1 (Saccharomyces cerevisiae S288c, UniProt P00546). Briefly: Inhibition of Saccharomyces cerevisiae cdc28.
A short description of assay [18]: Inhibition of human casein kinase 1.
The nature of assay [19]: Inhibition of human cAMP-dependent protein kinase.
The next assay addresses Insulin receptor (Homo sapiens, UniProt P06213). Briefly: Inhibition of human insulin receptor.
Assay [20] has as its target Mitogen-activated protein kinase 3 (Homo sapiens, UniProt P27361). Briefly: Inhibition of human Erk1.
A short description of assay [21]: Inhibition of human cGMP-dependent protein kinase.
Assay [22] has as its target T3, Cyclin-dependent kinase 2. Briefly: Inhibition of human cdk2/cyclin E.
In assay [23] the target is Protein kinase C epsilon type (Homo sapiens, UniProt Q02156). Put plainly: Inhibition of human PKCepsilon.
For assay [24], the target named is T2, Cdc2. Briefly: Inhibition of starfish cdc2/cyclin B assessed as [32P] incorporation in histone H1 from 1.5 mM [gamma32P]ATP.
The target in assay [25] is Cyclin-dependent kinase 1/cyclin B1 (Homo sapiens, UniProt P06493). Put plainly: Inhibition of human cdc2/cyclin B assessed as [32P] incorporation in histone H1 from [gamma32P]ATP. Format: protein-complex assay.
For assay [26], the system named is MRC5. Put plainly: Cell cycle arrest in human MRC5 cells assessed as accumulation at G1/S phase at low concentration after 18 hrs by FACS analysis. In kind it is functional, cell-based. Background: A flow cytometer gives signals particle by particle.
Assay [27] deals with MRC5. Put plainly: Cell cycle arrest in human MRC5 cells assessed as accumulation at G1/S phase at high concentration after 18 hrs by FACS analysis. In kind it is functional, cell-based.
The subject of assay [28] is MRC5. Put plainly: Cell cycle arrest in human MRC5 cells assessed as accumulation at G2/M phase at high concentration after 18 hrs by FACS analysis. Format: functional, cell-based.
The target in assay [29] is Meiotic mRNA stability protein kinase SSN3 (Saccharomyces cerevisiae S288c, UniProt P39073). Briefly: Inhibition of yeast W303 Srb10 phosphorylation assessed as [32P] incorporation in histone H1 from [gamma32P]ATP by scintillation counting.
In assay [30] the target is Cyclin-dependent protein kinase PHO85 (Saccharomyces cerevisiae S288c, UniProt P17157). Briefly: Inhibition of yeast W303 Pho85 phosphorylation assessed as [32P] incorporation in histone H1 from [gamma32P]ATP by scintillation counting.
Assay [31] relates to Saccharomyces cerevisiae. Put plainly: Increase in PHO8 mRNA level in delta snq2, delta pdr5 and delta erg6 knock out yeast YRP1 at 25 µM after 2 hrs by high-density oligonucleotide array. Format: functional, organism-based. The settings on record: […]. The gist of the method: (§1)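 Drug-sensitized S. cerevisiae cultures grown to late logarithmic phase, then exposed to 25 μM inhibitor for 2 h. Polyadenylated mRNA isolated, converted to biotin-labeled cRNA and hybridized to a set of four high-density arrays carrying more than 260,000 25-nucleotide oligomers. Transcripts scored as changed when they shifted more than twofold in triplicate hybridizations for each of two independent experiments.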

The subject of assay [32] is Saccharomyces cerevisiae. Put plainly: Increase in PHO81 mRNA level in delta snq2, delta pdr5 and delta erg6 knock out yeast YRP1 at 25 µM after 2 hrs by high-density oligonucleotide array. In kind it is functional, organism-based. To be noted: 25 M. In a few lines:
as §1

Assay [33] deals with Serine/threonine-protein kinase KIN28 (Saccharomyces cerevisiae S288c, UniProt P06242). Put plainly: Inhibition of yeast W303 Kin28 phosphorylation assessed as [32P] incorporation in histone H1 from [gamma32P]ATP by scintillation counting.
For assay [34], the system named is Saccharomyces cerevisiae. Put plainly: Increase in PHO84 mRNA level in delta snq2, delta pdr5 and delta erg6 knock out yeast YRP1 at 25 µM after 2 hrs by high-density oligonucleotide array. In kind it is functional, organism-based. To be noted: […]. In a few lines: as §1
Assay [35] deals with Saccharomyces cerevisiae. Briefly: Increase in PHO80 mRNA level in delta snq2, delta pdr5 and delta erg6 knock out yeast YRP1 at 25 µM after 2 hrs by high-density oligonucleotide array. In kind it is functional, organism-based. The settings on record: […]. In a few lines:
as §1

Assay [36] relates to Saccharomyces cerevisiae. Briefly: Increase in CTT1 mRNA level in delta snq2, delta pdr5 and delta erg6 knock out yeast YRP1 at 25 µM after 2 hrs by high-density oligonucleotide array. The settings on record: 25 M. Format: functional, organism-based. The gist of the method: as §1
Assay [37] addresses T4, Cyclin-dependent kinase 1. Briefly: Inhibition of yeast W303 cdc28 phosphorylation assessed as [32P] incorporation in histone H1 from [gamma32P]ATP by scintillation counting.
In assay [38] the test system is Saccharomyces cerevisiae. Put plainly: Increase in PHO5 mRNA level in delta snq2, delta pdr5 and delta erg6 knock out yeast YRP1 at 25 µM after 2 hrs by high-density oligonucleotide array. In kind it is functional, organism-based. The settings on record: […]. The gist of the method: as §1
Assay [39] has as its system Saccharomyces cerevisiae. Put plainly: Increase in YBR296c mRNA level in delta snq2, delta pdr5 and delta erg6 knock out yeast YRP1 at 25 µM after 2 hrs by high-density oligonucleotide array. Format: functional, organism-based. To be noted: 25 M. The gist of the method:
as §1

The test system of assay [40] is Saccharomyces cerevisiae. Put plainly: Increase in PCL5 mRNA level in delta snq2, delta pdr5 and delta erg6 knock out yeast YRP1 at 25 µM after 2 hrs by high-density oligonucleotide array. In kind it is functional, organism-based. To be noted: […]. In a few lines:
as §1

The subject of assay [41] is Saccharomyces cerevisiae. Briefly: Increase in UB14 mRNA level in delta snq2, delta pdr5 and delta erg6 knock out yeast YRP1 at 25 µM after 2 hrs by high-density oligonucleotide array. Format: functional, organism-based. The settings on record: […]. In a few lines: as §1
The subject of assay [42] is Saccharomyces cerevisiae. Put plainly: Growth inhibition of delta snq2, delta pdr5 and delta erg6 knock out yeast YRP1 after 2 hrs. Format: functional.
Assay [43] addresses Serine/threonine-protein kinase CAK1 (Saccharomyces cerevisiae S288c, UniProt P43568). Put plainly: Inhibition of yeast W303 Cak1 phosphorylation assessed as [32P] incorporation in histone H1 from [gamma32P]ATP by scintillation counting.
In assay [44] the test system is Saccharomyces cerevisiae. Briefly: Growth inhibition of delta snq2, delta pdr5 and delta erg6 knock out yeast YRP1 assessed as induction of uniform arrest morphology. In kind it is functional, organism-based.
Assay [45] deals with Saccharomyces cerevisiae. Briefly: Growth inhibition of delta snq2, delta pdr5 and delta erg6 knock out yeast YRP1 assessed as synchronization by FACS analysis. In kind it is functional, organism-based.
Assay [46] has as its system Saccharomyces cerevisiae. Briefly: Increase in HSP12 mRNA level in delta snq2, delta pdr5 and delta erg6 knock out yeast YRP1 at 25 µM after 2 hrs by high-density oligonucleotide array. To be noted: […]. Format: functional, organism-based. The gist of the method: as §1

Chain of Glycogen synthase kinase-3 beta (P49841 whole entry): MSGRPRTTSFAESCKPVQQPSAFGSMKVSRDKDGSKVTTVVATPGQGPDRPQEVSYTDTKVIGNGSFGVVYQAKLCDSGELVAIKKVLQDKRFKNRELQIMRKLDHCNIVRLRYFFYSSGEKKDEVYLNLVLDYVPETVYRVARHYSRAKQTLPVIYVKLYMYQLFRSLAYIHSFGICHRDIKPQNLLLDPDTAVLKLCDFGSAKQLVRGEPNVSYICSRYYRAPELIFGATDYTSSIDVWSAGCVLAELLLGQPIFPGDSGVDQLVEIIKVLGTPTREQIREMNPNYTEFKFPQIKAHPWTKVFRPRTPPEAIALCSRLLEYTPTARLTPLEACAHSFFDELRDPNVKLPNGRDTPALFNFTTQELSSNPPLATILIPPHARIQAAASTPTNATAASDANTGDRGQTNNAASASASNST
T2 sequence (Q17066 whole entry): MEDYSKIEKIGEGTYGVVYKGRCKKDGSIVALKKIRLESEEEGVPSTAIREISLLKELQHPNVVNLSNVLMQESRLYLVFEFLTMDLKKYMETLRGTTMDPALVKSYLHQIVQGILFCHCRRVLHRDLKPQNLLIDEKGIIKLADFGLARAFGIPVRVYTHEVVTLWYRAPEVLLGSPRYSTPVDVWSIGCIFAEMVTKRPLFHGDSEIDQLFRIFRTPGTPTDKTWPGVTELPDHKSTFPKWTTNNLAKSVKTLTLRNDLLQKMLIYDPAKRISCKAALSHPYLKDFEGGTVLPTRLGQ
Chain of Mitogen-activated protein kinase 3 (P27361 whole entry): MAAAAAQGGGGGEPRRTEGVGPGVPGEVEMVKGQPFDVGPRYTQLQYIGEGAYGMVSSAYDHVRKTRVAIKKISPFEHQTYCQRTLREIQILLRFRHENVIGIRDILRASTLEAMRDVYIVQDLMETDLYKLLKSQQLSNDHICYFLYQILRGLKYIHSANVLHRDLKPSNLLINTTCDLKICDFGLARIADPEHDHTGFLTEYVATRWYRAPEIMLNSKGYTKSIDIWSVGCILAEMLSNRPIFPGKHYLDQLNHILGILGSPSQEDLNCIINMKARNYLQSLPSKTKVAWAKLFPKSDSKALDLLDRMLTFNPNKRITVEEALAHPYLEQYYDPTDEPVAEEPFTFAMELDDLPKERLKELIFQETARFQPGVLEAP
Chain of Protein kinase C zeta type (Q05513 whole entry): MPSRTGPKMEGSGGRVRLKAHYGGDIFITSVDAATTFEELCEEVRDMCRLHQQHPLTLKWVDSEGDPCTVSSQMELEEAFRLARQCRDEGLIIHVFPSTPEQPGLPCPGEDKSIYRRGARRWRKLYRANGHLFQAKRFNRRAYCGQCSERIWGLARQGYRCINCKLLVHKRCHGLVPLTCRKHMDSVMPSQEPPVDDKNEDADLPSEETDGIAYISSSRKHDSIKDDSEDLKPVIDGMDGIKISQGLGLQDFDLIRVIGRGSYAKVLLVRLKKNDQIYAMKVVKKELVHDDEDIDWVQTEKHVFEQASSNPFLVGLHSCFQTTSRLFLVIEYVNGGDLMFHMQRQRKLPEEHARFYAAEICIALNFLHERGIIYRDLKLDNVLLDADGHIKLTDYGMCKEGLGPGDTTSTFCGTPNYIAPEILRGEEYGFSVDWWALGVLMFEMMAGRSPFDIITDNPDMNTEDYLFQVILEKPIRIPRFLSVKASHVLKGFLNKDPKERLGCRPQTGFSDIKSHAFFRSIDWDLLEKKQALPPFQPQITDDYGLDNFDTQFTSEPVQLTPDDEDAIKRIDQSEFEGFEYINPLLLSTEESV

Turning to `CC(C)[C@H](CO)Nc1nc(Nc2cccc(Cl)c2)c2ncn(C(C)C)c2n1` [PURVALANOLA], the IC50 in [1] is above 100 µM; in assay [2] it was above 10 µM; in assay [3], 0.075 µM; in assay [4], above 1 µM; against Casein kinase 2, above 10 µM; in assay [6] it was above 10 µM. The IC50 in assay [7] was above 10 µM; in [8], 0.85 µM; in assay [9] it was above 10 µM; at Cdc2 [10] it was 0.04 µM; in assay [11], above 100 µM; in [12], above 10 µM. Moreover, the IC50 in [13] was above 1 µM; in assay [14], above 10 µM; in assay [15], 0.07 µM; in assay [16], above 100 µM; in assay [17] it was 0.08 µM; in [18], above 3.33 µM. For the same compound, the IC50 is 9 µM in assay [19]; 5 µM on Insulin receptor; 9 µM in assay [20]; above 10 µM in assay [21]; 0.035 µM in assay [22]; above 100 µM in assay [23]. The IC50 on Cdc2 [24] is 0.5 µM. Moreover, the GI50 with NCI-H522 was 0.347 µM; in assay [5] it was 2 µM; in the assay with KM12, 0.076 µM.

`CC(C)[C@H](CO)Nc1nc(Nc2ccc(C(=O)O)c(Cl)c2)c2ncn(C(C)C)c2n1` [PURVALANOL B]: the IC50 in assay [1] was above 100 µM; in assay [2], above 100 µM; in assay [4], above 10 µM; on Casein kinase 2, above 10 µM; in [6], above 10 µM; in assay [7] it was above 100 µM. Further, the IC50 is above 10 µM in assay [8]; above 100 µM in assay [9]; above 100 µM in [11]; above 100 µM in assay [12]; above 10 µM in assay [13]; above 100 µM in assay [14]. For the same compound, the IC50 is above 100 µM in assay [16]; above 3.33 µM in assay [18]; 3.8 µM in assay [19]; 3.33 µM in assay [20]; above 100 µM in [21]; above 100 µM in assay [23].

As to `CC(C)n1cnc2c(Nc3cccc(Cl)c3)nc(NCCO)nc21`, the IC50 in assay [25] worked out at 0.34 µM.

`COc1ccc(CNc2nc(N(CCO)CCO)nc3c2ncn3C(C)C)cc1`: the result with MRC5 [26], with MRC5 [27] and in the assay on MRC5 [28] was Active.

As for `CC(C)n1cnc2c(N(C)c3cccc(Cl)c3)nc(NCCO)nc21`, the IC50 in assay [29], in assay [30], in assay [33], in assay [37] and in assay [43] was above 500 µM each time. Further, the result in the assay with Saccharomyces cerevisiae [31], with Saccharomyces cerevisiae [32], in the assay with Saccharomyces cerevisiae [34], in the assay with Saccharomyces cerevisiae [35], in the assay on Saccharomyces cerevisiae [36] and with Saccharomyces cerevisiae [38] was inactive. The outcome with Saccharomyces cerevisiae [39], with Saccharomyces cerevisiae [40], with Saccharomyces cerevisiae [41], in the assay with Saccharomyces cerevisiae [44], with Saccharomyces cerevisiae [45] and in the assay on Saccharomyces cerevisiae [46] was inactive. The same compound gave a GI50 with Saccharomyces cerevisiae [42] of 200 µM.
